Measurements as given in ChEMBL document CHEMBL1121409, “Mechanism of decomposition of N-hydroxyacetaminophen, a postulated toxic metabolite of acetaminophen” (J Med Chem, 1980).

Experiments:
Format in all cases: ADME
[1] = The compound was tested for half life in presence of salicylate as additive (20 mM)
How it was run: (§1)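 N-hydroxyacetaminophen at 1.5 mM initial, incubated at 37 °C in 0.2 M sodium phosphate pH 7.6, with each additive (20 mM) present before adding substrate. Aliquots were quenched in cold acetic acid (final pH ~3), or mixed with 10% FeCl3 in 0.9 M HCl and read at 540 nm. Remaining substrate was tracked by HPLC peak height (system A) or by the ferric assay. First-order disappearance gave the half-life.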

[2] = The compound was tested for half life in presence of cysteine as additive (20 mM); how it was run: as §1
[3] = The compound was tested for half life in presence of acetaminophen as additive (20 mM); how it was run: as §1
[4] = The compound was tested for half life in presence of lysine as additive (20 mM); how it was run: as §1
[5] = The compound was tested for half life in presence of pyrogallol as additive (20 mM); how it was run: as §1
[6] = The compound was tested for half life in presence of p-Nitrosophenol as additive (20 mM); how it was run: as §1
[7] = The compound was tested for half life in presence of methionine as additive (20 mM); how it was run: as §1
[8] = The compound was tested for half life in presence of thiosulphate as additive (20 mM); how it was run: as §1
[9] = The compound was tested for half life in presence of cystamine as additive (20 mM); how it was run: as §1
[10] = The compound was tested for half life in presence of dithionite as additive (20 mM); how it was run: as §1
[11] = The compound was tested for half life in presence of glycine as additive (20 mM); how it was run: as §1
[12] = The compound was tested for half life in presence of ethanol as additive (20 mM); how it was run: as §1
[13] = The compound was tested for half life in presence of N-acetyl cysteine as additive (20 mM); how it was run: as §1
[14] = The compound was tested for half life in presence of ascorbic acid as additive (20 mM); how it was run: as §1
[15] = The compound was tested for half life in presence of aspirin as additive (20 mM); how it was run: as §1
[16] = The compound was tested for half life in presence of cysteamine as additive (20 mM); how it was run: as §1
[17] = The compound was tested for half life in presence of control; how it was run: as §1
[18] = The compound was tested for half life in presence of phenol as additive (20 mM); how it was run: as §1

Compound: CC(=O)N(O)c1ccc(O)cc1
- half-life [1]: 6.5 min
- half-life [2]: 78 min
- half-life [3]: 33 min
- half-life [4]: 23 min
- half-life [5]: 60 min
- half-life [6]: 17 min
- half-life [7]: 31 min
- half-life [8]: 31 min
- half-life [9]: 43 min
- half-life [10]: 24 min
- half-life [11]: 24 min
- half-life [12]: 6.7 min
- half-life [13]: 68 min
- half-life [14]: 76 min
- half-life [15]: 6.4 min
- half-life [16]: 72 min
- half-life [17]: 9.4 min
- half-life [18]: 14 min
